This passage reports IC50 results from ChEMBL document CHEMBL4270578, “Synthesis and cytotoxic studies of novel 5-phenylisatin derivatives and their anti-migration and anti-angiogenic evaluation” (Eur J Med Chem, 2018).

One assay concerns K562. The experiment in a line: Antiproliferative activity against human K562 cells after 48 hrs by MTT assay. Format: functional, cell-based. Conditions: K562, 48 h. The procedure, abridged: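 MTT assay on K562 cells (RPMI-1640, 10% FBS) plated at 5 × 10^4 cells/ml for 2 h, then exposed to 10–100,000 nM compound for 48 h. MTT (5 mg/mL stock) added for 4 h before absorbance read. Viability normalized to DMSO controls (100%); IC50 from nonlinear regression, three independent assays.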

The next assay relates to HepG2. The experiment in a line: Antiproliferative activity against human HepG2 cells after 48 hrs by MTT assay. It counts as functional, cell-based. Conditions: HepG2, 48 h.

Molecules are shown by their SMILES. Some results are limits rather than exact numbers.

`COc1ccc(-c2ccc3c(c2)C(=O)C(=O)N3Cc2ccccc2Cl)cc1`: the IC50 came out at 380 nM in the assay with K562 and 600 nM in the assay on HepG2. The corresponding values for `COc1ccc(CN2C(=O)C(O)c3cc(-c4ccc(OC)cc4)ccc32)cc1` (stereo not drawn) are 140 nM and 700 nM. Taken in the same sequence, the figures for `COc1ccc(CN2C(=O)C(=O)c3cc(-c4ccc(Cl)cc4)ccc32)cc1` were 230 nM and 380 nM. The corresponding values for `COc1ccc(CN2C(=O)C(=O)c3cccc(-c4ccc(OC)cc4)c32)cc1` are 4430 nM and 8560 nM. In the case of `COc1ccc(CN2C(=O)C(=O)c3cc(-c4cccc(OC)c4)ccc32)cc1`, the 50% inhibitory concentration (IC50) in the assay on K562 was 100 nM; in the assay on HepG2, 1890 nM. In the case of `COc1ccc(CN2C(=O)C(=O)c3cc(-c4ccc(OC(C)C)cc4)ccc32)cc1`, the IC50 was 310 nM in the assay on K562 and greater than 10000 nM in the assay with HepG2. Taken in the same sequence, the figures for `COc1ccc(-c2ccc3c(c2)C(=O)C(=O)N3)cc1` were 6920 nM and 960 nM. The corresponding values for `COc1ccc(CN2C(=O)C(=O)c3cc(-c4ccccc4)ccc32)cc1` are 150 nM and 1080 nM. The corresponding values for `O=C1Nc2ccccc2C1=O` [ISATIN] are greater than 10000 nM and greater than 10000 nM. For the compound `COc1ccc(-c2ccc3c(c2)C(=O)C(=O)N3c2ccc(OC)cc2)cc1`, the IC50 in the assay with K562 and with HepG2 was greater than 10000 nM throughout. Regarding `COc1ccc(CN2C(=O)C(=O)c3cc(-c4ccncc4)ccc32)cc1`, the IC50 in the assay with K562 is 40 nM; with HepG2, greater than 10000 nM. Taken in the same sequence, the figures for `CCN1C(=O)C(=O)c2cc(-c3ccc(OC)cc3)ccc21` were 2200 nM and 4470 nM. The corresponding values for `COc1ccc(CN2C(=O)C(=O)c3cc(-c4ccc(C)cc4)ccc32)cc1` are 400 nM and greater than 10000 nM. The corresponding values for `O=C1Nc2ccc(Br)cc2C1=O` are greater than 10000 nM and greater than 10000 nM. As to `C=CCN1C(=O)C(=O)c2cc(-c3ccc(OC)cc3)ccc21`, the figures for the IC50 with K562 and in the assay with HepG2 were 390 nM and 7090 nM, respectively. The corresponding values for `O=C1Nc2ccc(F)cc2C1=O` [5-FLUOROISATIN] are greater than 10000 nM and greater than 10000 nM.

On to `COc1ccc(-c2ccc3c(c2)C(=O)C(=O)N3C)cc1`, for which the values for the IC50 in the assay on K562 and in the assay with HepG2 were 4980 nM and 6670 nM, respectively.

Take `COc1ccc(CN2C(=O)C(=O)c3cc(-c4ccc(OC)c(OC)c4)ccc32)cc1`: the IC50 is 260 nM with K562 and greater than 10000 nM with HepG2.

As for `Cc1ccc(-c2ccc3c(c2)C(=O)C(=O)N3)cc1`, the IC50 with K562 was greater than 10000 nM; in the assay with HepG2, 6000 nM.

On to `COc1ccc(CN2C(=O)C(=O)c3cc(-c4ccc(C#N)cc4)ccc32)cc1`, for which the values for the 50% inhibitory concentration (IC50) in the assay on K562 and in the assay with HepG2 were 260 nM and 890 nM, respectively. The corresponding values for `O=C1Nc2ccc(-c3ccc(C(F)(F)F)cc3)cc2C1=O` are greater than 10000 nM and 5430 nM.

In the case of `COc1ccc(-c2ccc3c(c2)C(=O)C(=O)N3Cc2ccc(C)cc2)cc1`, the figures for the IC50 in the assay on K562 and in the assay on HepG2 were 270 nM and 330 nM, respectively. On to `COc1ccc(-c2ccc3c(c2)C(=O)C(=O)N3Cc2ccc(F)cc2)cc1`, for which the IC50 turned out to be 560 nM in the assay on K562 and 1120 nM in the assay on HepG2.

As for `COc1ccc(CN2C(=O)/C(=C\c3ccc(C(F)(F)F)cc3)c3cc(-c4ccc(OC)cc4)ccc32)cc1`, the concentration for half-maximal inhibition (IC50) in the assay on K562 is 1900 nM; in the assay with HepG2 it was greater than 10000 nM. The corresponding values for `COc1ccc(-c2ccc3c(c2)C(=O)C(=O)N3CCOc2ccccc2)cc1` are 400 nM and 700 nM.

As for `COc1ccc(CN2C(=O)C(=O)c3cc(-c4ccccc4OC)ccc32)cc1`, the concentration for half-maximal inhibition (IC50) in the assay on K562 is 370 nM; in the assay with HepG2, greater than 10000 nM. Taken in the same sequence, the figures for `O=C1Nc2ccc(-c3ccccc3)cc2C1=O` were greater than 10000 nM and 5330 nM. The corresponding values for `COc1ccc(CN2C(=O)/C(=C\c3ccc(C(C)C)cc3)c3cc(-c4ccc(OC)cc4)ccc32)cc1` are greater than 10000 nM and greater than 10000 nM. Taken in the same sequence, the figures for `COc1ccc(CN2C(=O)C(=O)c3cc(-c4ccc(F)c(Cl)c4)ccc32)cc1` were 380 nM and greater than 10000 nM. Turning to `COc1ccc(-c2ccc3c(c2)C(=O)C(=O)N3Cc2cccc(Cl)c2)cc1`, the 50% inhibitory concentration (IC50) worked out at 200 nM with K562 and 320 nM in the assay on HepG2. The corresponding values for `COc1ccc(-c2ccc3c(c2)C(=O)C(=O)N3Cc2ccccc2OC)cc1` are 40 nM and 130 nM. Take `COc1ccc(CN2C(=O)C(=O)c3c(-c4ccc(OC)cc4)cccc32)cc1`: the half-inhibitory concentration (IC50) in the assay on K562 and with HepG2 was greater than 10000 nM throughout.

Regarding `CC[C@@]1(O)C(=O)OCc2c1cc1n(c2=O)Cc2cc3ccccc3nc2-1` [CAMPTOTHECIN], the half-inhibitory concentration (IC50) with K562 was determined as 70 nM; with HepG2, 370 nM. The corresponding values for `COc1ccc(CN2C(=O)C(=O)c3cc(-c4ccc(C(F)(F)F)cc4)ccc32)cc1` are 350 nM and 820 nM.

With `COc1ccc(-c2ccc3c(c2)C(=O)C(=O)N3Cc2ccc(C#N)cc2)cc1`, the half-inhibitory concentration (IC50) amounted to 380 nM in the assay with K562 and 1000 nM in the assay with HepG2. Taken in the same sequence, the figures for `COc1ccc2c(c1)C(=O)C(=O)N2` [5-METHOXYISATIN] were greater than 10000 nM and greater than 10000 nM. The corresponding values for `COc1ccc(-c2ccc3c(c2)C(=O)C(=O)N3Cc2cc(C)cc(C)c2)cc1` are 140 nM and 410 nM. For the compound `COc1ccc(CN2C(=O)C3(OCCO3)c3cc(-c4ccc(OC)cc4)ccc32)cc1`, the half-inhibitory concentration (IC50) with K562 and in the assay with HepG2 was greater than 10000 nM throughout. For the compound `COc1ccc(CN2C(=O)/C(=N\O)c3cc(-c4ccc(OC)cc4)ccc32)cc1`, the IC50 in the assay with K562 and with HepG2 was greater than 10000 nM in each case. With `COc1ccc(CN2C(=O)C(=O)c3cc(-c4ccc(F)cc4)ccc32)cc1`, the results for the 50% inhibitory concentration (IC50) in the assay with K562 and in the assay with HepG2 were 240 nM and 3150 nM, respectively. In the assay on HepG2, `COc1ccc(-c2ccc3c(c2)C(=O)C(=O)N3Cc2ccc3ccccc3c2)cc1` displayed an IC50 of 380 nM. Regarding `COc1ccc(CN2C(=O)C(=O)c3cc(-c4ccc(O)cc4)ccc32)cc1`, the 50% inhibitory concentration (IC50) is 60 nM in the assay with K562 and greater than 10000 nM in the assay with HepG2. For `COc1ccc(CN2C(=O)C(=O)c3cc(-c4ccc(C(C)(C)C)cc4)ccc32)cc1`, the concentration for half-maximal inhibition (IC50) in the assay with K562 was 2250 nM; in the assay on HepG2, 4580 nM. The corresponding values for `O=C1Nc2ccc(Cl)cc2C1=O` are greater than 10000 nM and greater than 10000 nM. For the compound `CCCCc1ccc2c(c1)C(=O)C(=O)N2`, the IC50 with K562 and in the assay on HepG2 was greater than 10000 nM throughout. For the compound `COc1ccc(-c2ccc3c(c2)C(=O)C(=O)N3Cc2ccc(C(F)(F)F)cc2)cc1`, the IC50 with K562 amounted to 270 nM; with HepG2, 380 nM. Taken in the same sequence, the figures for `COc1ccc(-c2ccc3c(c2)C(=O)C(=O)N3Cc2ccccc2)cc1` were 570 nM and 1360 nM. `COc1ccc(-c2ccc3c(c2)C(=O)C(=O)N3Cc2cccc(OC)c2)cc1` yielded a concentration for half-maximal inhibition (IC50) in the assay on HepG2 of 700 nM.

In the case of `COc1ccc(-c2ccc3c(c2)C(=O)C(=O)N3Cc2ccc(OC)c(OC)c2)cc1`, the results for the IC50 with K562 and in the assay on HepG2 were 60 nM and 1350 nM, respectively. Taken in the same sequence, the figures for `COc1ccc(CN2C(=O)C(=O)c3ccc(-c4ccc(OC)cc4)cc32)cc1` were 7460 nM and greater than 10000 nM. The corresponding values for `COc1ccc(CN2C(=O)/C(=C\c3ccccc3)c3cc(-c4ccc(OC)cc4)ccc32)cc1` are greater than 10000 nM and greater than 10000 nM. As to `COc1ccc(CN2C(=O)C(=O)c3cc(-c4ccc5ccccc5c4)ccc32)cc1`, the 50% inhibitory concentration (IC50) in the assay on K562 is 340 nM; with HepG2, greater than 10000 nM. `COc1ccc(-c2ccc3c(c2)C(=O)C(=O)N3Cc2ccc3c(c2)OCO3)cc1`: the IC50 in the assay with K562 amounted to 30 nM; with HepG2 it was 440 nM. The corresponding values for `COc1ccc(CN2C(=O)C(=O)c3cc(-c4ccc(OC(F)(F)F)cc4)ccc32)cc1` are 60 nM and 410 nM. On to `COc1ccc(-c2ccc3c(c2)C(=O)C(=O)N3Cc2ccc(Cl)cc2)cc1`, for which the concentration for half-maximal inhibition (IC50) was found to be 350 nM in the assay with K562 and 250 nM in the assay with HepG2. Taken in the same sequence, the figures for `Cc1ccc2c(c1)C(=O)C(=O)N2` were greater than 10000 nM and greater than 10000 nM.

With `COC(=O)/C=C1\C(=O)N(Cc2ccc(OC)cc2)c2ccc(-c3ccc(OC)cc3)cc21`, the IC50 worked out at 1900 nM in the assay with K562 and 4730 nM with HepG2. As for `COc1ccc(-c2ccc3c(c2)C(=O)C(=O)N3Cc2ccc(Br)cc2)cc1`, the IC50 came to 100 nM in the assay on K562 and 700 nM with HepG2.

As to `CCOC(=O)/C=C1\C(=O)N(Cc2ccc(OC)cc2)c2ccc(-c3ccc(OC)cc3)cc21`, the values for the concentration for half-maximal inhibition (IC50) in the assay on K562 and with HepG2 were 1240 nM and 3390 nM, respectively. Taken in the same sequence, the figures for `COc1ccc(-c2ccc3c(c2)C(=O)C(=O)N3Cc2ccc(Cl)c(Cl)c2)cc1` were 430 nM and 990 nM. The corresponding values for `COc1ccc(CN2C(=O)Cc3cc(-c4ccc(OC)cc4)ccc32)cc1` are greater than 10000 nM and greater than 10000 nM. In the case of `COc1ccc(CN2C(=O)C(=O)c3cc(-c4ccsc4)ccc32)cc1`, the IC50 in the assay on K562 worked out at 80 nM; with HepG2 it was 3670 nM. Taken in the same sequence, the figures for `COc1ccc(CN2C(=O)C(=O)c3cc(-c4cc(OC)cc(OC)c4)ccc32)cc1` were 510 nM and 1200 nM. For `COc1ccc(CN2C(=O)C(F)(F)c3cc(-c4ccc(OC)cc4)ccc32)cc1`, the IC50 in the assay with K562 and in the assay with HepG2 was greater than 10000 nM in each case. Consider `COc1ccc(CN2C(=O)C(C)(O)c3cc(-c4ccc(OC)cc4)ccc32)cc1` (stereo not drawn), for which the IC50 with K562 and with HepG2 was greater than 10000 nM each time.
